From ChEMBL document CHEMBL1221285, “Inhibition of interleukin-1beta converting enzyme (ICE or caspase 1) by aspartyl acyloxyalkyl ketones and aspartyl amidooxyalkyl ketones” (Bioorg Med Chem Lett, 2010) come the findings set out here.

Each structure is given as a SMILES string.

In the first assay the target is T1, Caspase-1 (Homo sapiens, UniProt P29466).
T1 sequence (P29466 whole entry): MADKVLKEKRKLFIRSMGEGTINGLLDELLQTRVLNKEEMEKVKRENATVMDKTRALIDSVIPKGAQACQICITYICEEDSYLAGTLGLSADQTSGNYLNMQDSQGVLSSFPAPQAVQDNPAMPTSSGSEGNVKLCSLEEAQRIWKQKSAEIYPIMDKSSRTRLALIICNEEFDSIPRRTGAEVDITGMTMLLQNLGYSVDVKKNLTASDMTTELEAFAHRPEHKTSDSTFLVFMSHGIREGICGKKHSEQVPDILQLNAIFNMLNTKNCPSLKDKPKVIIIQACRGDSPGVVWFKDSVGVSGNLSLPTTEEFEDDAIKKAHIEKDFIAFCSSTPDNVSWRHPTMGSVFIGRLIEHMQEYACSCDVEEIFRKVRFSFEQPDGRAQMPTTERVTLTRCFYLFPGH
Kind of assay: Inhibition of ICE. The procedure, abridged: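 Recombinant ICE; inhibition followed by fluorescence. Ki reported as the geometric mean of two or more experiments.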
By Ki is commonly meant the dissociation constant of the complex between target and ligand, obtained from inhibition or displacement. For `O=C(O)C[C@H](NC(=O)OCc1ccccc1)C(=O)CONC(=O)Cc1ccccc1`, the Ki is 66.5 µM.
Consider `Cc1ccc(CC(=O)OCC(=O)[C@H](CC(=O)O)NC(=O)OCc2ccccc2)c2ccccc12`, for which the affinity, expressed as Ki, was 1.3 µM.
For `Cc1cccc2cccc(CC(=O)OCC(=O)[C@H](CC(=O)O)NC(=O)OCc3ccccc3)c12`, affinity was put at a Ki of 8.5 µM.
Same read-out and setting: in the case of `O=C(O)C[C@H](NC(=O)OCc1ccccc1)C(=O)COC(=O)CC(c1ccccc1)c1ccccn1` (stereo partly specified) it was 1.1 µM.
A word on the IC50: it is the concentration at which inhibition is half-maximal. `CC(C)[C@H](NC(=O)OCc1ccccc1)C(=O)N[C@@H](C)C(=O)N[C@@H](CC(=O)O)C(=O)CCCCCc1ccccc1` returned an IC50 of 0.976 µM and an inhibition constant (Ki) of 0.134 µM.
The matching figures for `CC(C)[C@H](NC(=O)OCc1ccccc1)C(=O)N[C@@H](C)C(=O)N[C@@H](CC(=O)O)C(=O)COC(=O)Cc1cccc2ccccc12`: 0.002 µM and 0.003 µM.
With `O=C(O)C[C@H](NC(=O)OCc1ccccc1)C(=O)CONC(=O)CCc1cccc2ccccc12`, the inhibition constant (Ki) stood at 298 µM.
Same read-out and setting: in the case of `O=C(O)C[C@H](NC(=O)OCc1ccccc1)C(=O)COC(=O)Cc1ccc2ccccc2c1` it was 1.3 µM.
The same measure, in the same setting: then `O=C(O)C[C@H](NC(=O)OCc1ccccc1)C(=O)COC(=O)Cc1cccc2ccccc12`, with 0.5 µM.
`CC(C)[C@H](NC(=O)OCc1ccccc1)C(=O)N[C@@H](C)C(=O)N[C@@H](CC(=O)O)C(=O)COC(=O)CC(c1ccccc1)c1ccccc1`: the IC50 was found to be 0.005 µM and the affinity, expressed as Ki, was 0.001 µM.
For `Cc1ccc2ccccc2c1CC(=O)OCC(=O)[C@H](CC(=O)O)NC(=O)OCc1ccccc1`, the inhibitory constant (Ki) was 4.4 µM.
On the same count and under the same terms, then `CC(C(=O)OCC(=O)[C@H](CC(=O)O)NC(=O)OCc1ccccc1)c1cccc2ccccc12` (stereo partly specified), with 1 µM; and `O=C(O)C[C@H](NC(=O)OCc1ccccc1)C(=O)CONC(=O)Cc1cccc2ccccc12`, with 84 µM.
Compound `O=C(O)C[C@H](NC(=O)OCc1ccccc1)C(=O)COC(=O)Cc1csc2ccccc12` displayed a Ki of 1.2 µM. This Ki lies about 70-fold lower than the previous one.
`COC(=O)C[C@H]1CCC[C@H]2CC(=O)N(OCC(=O)[C@H](CC(=O)O)NC(=O)[C@H](C)NC(=O)[C@@H](NC(=O)OCc3ccccc3)C(C)C)[C@@H]12`: the IC50 is 0.026 µM and the Ki came to 0.007 µM.
`O=C(O)C[C@H](NC(=O)OCc1ccccc1)C(=O)CONC(=O)CCc1ccccc1` registered a Ki of 27.5 µM.
Take `CC(C)[C@H](NC(=O)OCc1ccccc1)C(=O)N[C@@H](C)C(=O)N[C@@H](CC(=O)O)C(=O)CON1C(=O)C[C@@H]2CCCC[C@@H]21`: the IC50 was 0.003 µM and the Ki is 0.001 µM.
As for `O=C(O)C[C@H](NC(=O)OCc1ccccc1)C(=O)COC(=O)CSc1ccccc1`, the affinity corresponds to a Ki of 1.1 µM.
Take `O=C(O)C[C@H](NC(=O)OCc1ccccc1)C(=O)COC(=O)COc1ccccc1`: affinity was put at a Ki of 1.7 µM. Compared with the last compound, the Ki is about 1.5-fold higher.
On to `O=C(O)C[C@H](NC(=O)OCc1ccccc1)C(=O)COC(=O)CCCc1ccccc1`, for which the Ki is 16 µM.
For the compound `O=C(O)C[C@H](NC(=O)OCc1ccccc1)C(=O)CON1C(=O)C[C@@H]2CCCC[C@H]21`, the Ki was 17.5 µM. The Ki values of the last two compounds are within 1.5-fold of each other.
On the same count and under the same terms, in the case of `O=C(O)C[C@H](NC(=O)OCc1ccccc1)C(=O)COC(=O)CCc1ccccc1` it was 4.5 µM; in that of `O=C(O)C[C@H](NC(=O)OCc1ccccc1)C(=O)COC(=O)CNc1ccccc1`, 5.6 µM.
Still for that read-out and setting: in the case of `O=C(O)C[C@H](NC(=O)OCc1ccccc1)C(=O)COC(=O)CC(c1ccccc1)c1ccccc1` it was 0.8 µM; in that of `O=C(O)C[C@H](NC(=O)OCc1ccccc1)C(=O)COC(=O)COc1cccc2ccccc12`, 1 µM; in that of `O=C(O)C[C@H](NC(=O)OCc1ccccc1)C(=O)CON1C(=O)C[C@@H]2CCCC[C@@H]21`, 9.2 µM.
In turn, `CC(C)[C@H](NC(=O)OCc1ccccc1)C(=O)N[C@@H](C)C(=O)N[C@@H](CC(=O)O)C(=O)COC(=O)C(Cc1ccccc1)Cc1ccccc1` registered an IC50 of 0.003 µM and a Ki of 0.002 µM.
For `O=C(O)C[C@H](NC(=O)OCc1ccccc1)C(=O)CON1C(=O)Cc2ccccc21`, affinity was put at a Ki of 6.77 µM.
In turn, `CC(=O)N[C@@H](Cc1ccc(O)cc1)C(=O)N[C@H](C(=O)N[C@@H](C)C(=O)N[C@@H](CC(=O)O)C(=O)CCCCCc1ccccc1)C(C)C` registered an IC50 of 0.078 µM. This lies in the double-digit nanomolar range.
The compound `O=C(O)C[C@H](NC(=O)OCc1ccccc1)C(=O)COC(=O)Cc1ccccc1` showed an inhibition constant (Ki) of 8.3 µM.
For `O=C(O)C[C@H](NC(=O)OCc1ccccc1)C(=O)COCCCCCc1ccccc1`, the Ki was found to be 119 µM.
Still for that read-out and setting: then `Cc1cccc2c(CC(=O)OCC(=O)[C@H](CC(=O)O)NC(=O)OCc3ccccc3)cccc12`, with 2 µM.
In turn, `O=C(O)C[C@H](NC(=O)OCc1ccccc1)C(=O)COC(=O)Cc1coc2ccccc12` showed a Ki of 0.8 µM.
The compound `O=C(O)C[C@H](NC(=O)OCc1ccccc1)C(=O)CON1Cc2ccccc2C1=O` displayed a Ki of 14 µM.
In the case of `COC(=O)C[C@H]1CCC[C@H]2CC(=O)N(OCC(=O)[C@H](CC(=O)O)NC(=O)OCc3ccccc3)[C@@H]12`, the Ki stood at 15 µM.
As to `O=C(O)C[C@H](NC(=O)OCc1ccccc1)C(=O)COC(=O)CCc1ccc2ccccc2c1`, the Ki was 6 µM. Against the preceding compound, the Ki is about 2.5-fold lower.
`CC(C)[C@H](NC(=O)OCc1ccccc1)C(=O)N[C@@H](C)C(=O)N[C@@H](CC(=O)O)C(=O)CON1C(=O)Cc2ccccc21`: the IC50 is 0.003 µM and the affinity, expressed as Ki, was 0.002 µM.
Compound `O=C(O)C[C@H](NC(=O)OCc1ccccc1)C(=O)CON1C(=O)C2C3C=CC(O3)C2C1=O` (stereo partly specified) displayed a Ki of 1.5 µM.
Still for that read-out and setting: then `O=C(O)C[C@H](NC(=O)OCc1ccccc1)C(=O)COC(=O)Cc1cccc2scnc12`, with 2.6 µM.
`O=C(O)C[C@H](NC(=O)OCc1ccccc1)C(=O)COC(=O)Cc1c[nH]c2ccccc12` gave an inhibition constant (Ki) of 0.6 µM.
Still for that read-out and setting: in the case of `O=C(O)C[C@H](NC(=O)OCc1ccccc1)C(=O)CONC(=O)c1ccccc1` it was 21 µM.

The target in the next assay is T2, Caspase-1 (Homo sapiens) (UniProt P29466).
T2 sequence (whole entry): T1 sequence (P29466 whole entry)
Kind of assay: Inhibition of ICE in human PBMC. The procedure, abridged: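 Human PBMC isolated from heparinized blood over Ficoll, washed three times in PBS, then held in RPMI 1640 with glutamine, penicillin, streptomycin and 2% human AB serum at 10^6 cells per well. Cells were stimulated overnight with LPS 10 ng/mL with or without inhibitor. Mature IL-1b in the medium was measured by ELISA. IC50 is the concentration reducing IL-1b by 50%.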
In turn, `CC(C)[C@H](NC(=O)OCc1ccccc1)C(=O)N[C@@H](C)C(=O)N[C@@H](CC(=O)O)C(=O)CCCCCc1ccccc1` yielded an IC50 of 4.9 µM.
`CC(C)[C@H](NC(=O)OCc1ccccc1)C(=O)N[C@@H](C)C(=O)N[C@@H](CC(=O)O)C(=O)COC(=O)Cc1cccc2ccccc12` came in with an IC50 of 0.6 µM.
The same measure, in the same setting: in the case of `CC(C)[C@H](NC(=O)OCc1ccccc1)C(=O)N[C@@H](C)C(=O)N[C@@H](CC(=O)O)C(=O)COC(=O)CC(c1ccccc1)c1ccccc1` it was 4.3 µM.
In turn, `COC(=O)C[C@H]1CCC[C@H]2CC(=O)N(OCC(=O)[C@H](CC(=O)O)NC(=O)[C@H](C)NC(=O)[C@@H](NC(=O)OCc3ccccc3)C(C)C)[C@@H]12` displayed an IC50 of 4.8 µM. This IC50 and that of the compound before are within 1.5-fold of each other.
Still for that read-out and setting: in the case of `CC(C)[C@H](NC(=O)OCc1ccccc1)C(=O)N[C@@H](C)C(=O)N[C@@H](CC(=O)O)C(=O)CON1C(=O)C[C@@H]2CCCC[C@@H]21` it was 2.4 µM; in that of `CC(C)[C@H](NC(=O)OCc1ccccc1)C(=O)N[C@@H](C)C(=O)N[C@@H](CC(=O)O)C(=O)COC(=O)C(Cc1ccccc1)Cc1ccccc1`, 1.4 µM; in that of `CC(=O)N[C@@H](Cc1ccc(O)cc1)C(=O)N[C@H](C(=O)N[C@@H](C)C(=O)N[C@@H](CC(=O)O)C(=O)CCCCCc1ccccc1)C(C)C`, 0.9 µM.
The same measure, in the same setting: then `CC(C)[C@H](NC(=O)OCc1ccccc1)C(=O)N[C@@H](C)C(=O)N[C@@H](CC(=O)O)C(=O)CON1C(=O)Cc2ccccc21`, with 3 µM.
